Most compounds without a hit are left out; they make up all but 1.8% or so of the library.
MC4R antag cAMP = MC4R antagonists of cAMP signaling, primary screen, cell-based, TR-FRET, antagonist arm of biased-ligand search. Melanocortin receptor 4 (Homo sapiens), P32245. MC4R-expressing cells, MTII-stimulated cAMP, LANCE TR-FRET. inhibition, % at 6.5 µM. 360,000 tested, 0.48% active. AID 540295, 2011;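 active = inhibition above its plate's cutoff, the mean of tested wells on that plate plus 3 SD, cut at about 29% in these data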
Target sequence (P32245 whole entry, looked up): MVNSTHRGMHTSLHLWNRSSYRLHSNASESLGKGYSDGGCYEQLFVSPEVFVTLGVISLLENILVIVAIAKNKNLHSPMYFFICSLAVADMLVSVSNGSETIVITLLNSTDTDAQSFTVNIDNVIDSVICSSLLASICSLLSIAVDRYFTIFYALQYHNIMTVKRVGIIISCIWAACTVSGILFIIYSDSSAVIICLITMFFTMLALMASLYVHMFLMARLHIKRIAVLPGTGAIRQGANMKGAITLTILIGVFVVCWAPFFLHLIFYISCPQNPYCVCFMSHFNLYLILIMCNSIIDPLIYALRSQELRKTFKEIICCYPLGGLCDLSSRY
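Test system: U2OS cells stably expressing human melanocortin 4 receptor (MC4R); also added: Melanotan II challenge; compound: 6.5 µM single dose; timing: 30-min compound preincubation, 1-h Melanotan II challenge, 1-h detection, room temperature; signal: Eu-cAMP/anti-cAMP TR-FRET, emission 671 nm; repeats: one well per compound, no replicates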
NTR1 ag = agonists of human NTR1, primary screen, imaging, U2OS cells, beta-arrestin-GFP, high content. Neurotensin receptor type 1 (Homo sapiens), P30989. NTR1-U2OS beta-arrestin-GFP spot imaging, agonist mode. activation, % at 20 µM. 330,000 tested, 0.17% active. AID 493036, 2011;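 active = activation at or above 40% of the spot to cytoplasm intensity ratio, with at least 20 cells analyzed; inconclusive = wells under 20 cells, flagged as cytotoxic or low count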
MC4R ag barr = MC4R agonists recruiting beta-arrestin, primary screen, cell-based, luminescence, agonist arm of biased-ligand search; U2OS MC4R beta-arrestin complementation; percent of melanotan II response, DMSO zero; activation, % at 8.9 µM; 360,000 tested, 0.98% active; AID 540308, 2011;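 active = activation above a per-plate cutoff, the mean activation of sample wells on that plate plus 3 SD, cut at about 8% in these data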
AI-2 QS mod = Vibrio harveyi AI-2 quorum sensing modulators, primary screen, JMH597 strain, luminescence/OD600 ratio; Vibrio harveyi JMH597 AI-2 luminescence/OD600 ratio, 9 h; active compounds read low; strain lacks LuxN and CqsS sensors; 0 = neutral-control median; activity change, % at 7.5 µM; 300,000 tested, 0.4% active; AID 2094, 2009; in the data active = activity change below about -75%, passing the limit was not always enough; inconclusive = no clear call, values can overlap the other calls;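 note: luminescence divided by OD600 gain over 9 h not by final OD600 alone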
Each line names hits and unclear results; the compound was inactive in the other large screens.

CCOc1ccc(CNC(=O)CCCN2C(=O)C(c3ccccc3)Oc3cccnc32)cc1 (stereo not given)	MC4R ag barr 9.1
CC(=O)c1ccc(NC(=O)c2ccc([N+](=O)[O-])o2)cc1	AI-2 QS mod -91
CC(C)(C)OC(=O)N1CCCC(C(=O)Nc2cccc(C(=O)NC3CC3)c2)C1 (stereo not given)	none (no result: NTR1 ag, AI-2 QS mod)
O=C(c1ccco1)N1CCN(Cc2cc(=O)c(OCc3ccccc3Cl)co2)CC1	none
Cc1ccc(Nc2ncccc2C(=O)O)cc1C	AI-2 QS mod -79.2
CN1CCN(c2ccc(NC(=O)c3ccc(-c4ccc(Cl)cc4)o3)cc2)CC1	MC4R ag barr 10
O=C(Nc1ccccc1C(=O)Nc1ccc(Br)cn1)c1cccc([N+](=O)[O-])c1	none (no result: AI-2 QS mod)
C=CS(=O)(=O)c1ccc(Oc2ccc(S(=O)(=O)C=C)cc2)cc1	NTR1 ag 66, AI-2 QS mod inconclusive
CN(C)c1ccc(O)c2c1CC1CC3[C@@H](N(C)C)C(=O)C(C(N)=O)=C(O)[C@]3(O)C(=O)C1=C2O (stereo not given in full)	AI-2 QS mod -87
COc1ccc2cc1Oc1ccc(cc1)CC1c3c(cc(OC)c4c3Oc3cc5c(cc3O4)CCNC5C2)CCN1C (stereo not given)	MC4R ag barr 45
CCc1nc2ccc(C(=O)Nc3ccc(NC(C)=O)cc3)cn2c1N(C)CCC(C)C	none (no result: NTR1 ag, AI-2 QS mod)
CCNc1nc(C#N)nc2c1ncn2-c1cc(F)cc(F)c1	none (no result: AI-2 QS mod)
Cc1ccc(C(=O)Nc2ccc(N3CCN(S(C)(=O)=O)CC3)cc2)cc1	none
COC(=O)C1C/C(=N/NS(=O)(=O)c2ccc(C)cc2)CS1 (stereo not given)	none
CC(=O)Nc1cccc(-c2ccnc3c2CC(C)(C(=O)Nc2cccc(C(C)=O)c2)O3)c1 (stereo not given)	none (no result: NTR1 ag, AI-2 QS mod)
Cc1ccc2oc(-c3cccc(NC(=O)Cc4cccs4)c3)nc2c1	MC4R ag barr 13
c1cncc(-c2nnc(SCc3nc4ccccc4[nH]3)o2)c1	none
Oc1cccc(/C=N/NC(=S)Nc2cccnc2)c1O	AI-2 QS mod -84.4 (no result: NTR1 ag)
COCCCNCCCOc1ccc(Cl)cc1C(C)(C)C	MC4R ag barr 10
CC(=O)Nc1cc(-c2cccc(C(=O)N(C)C)c2)cn2c(-c3ccc(F)cc3)cnc12	MC4R ag barr 9.0 (no result: NTR1 ag, AI-2 QS mod)
CCOC(=O)CS(=O)(=O)c1nc(-c2ccccc2)cc(C(F)(F)F)n1	none
COc1cccc(-c2sc3cc(OC)c(OC)cc3c2-c2ccc(OCCN3CCCCC3)cc2)c1	MC4R ag barr 11 (no result: AI-2 QS mod)
CC(C)(C)c1cc(CCC(=O)Nc2ccncc2)cc(C(C)(C)C)c1O	none
COc1ccc(-c2cc3c(=O)n(CC(=O)NCc4ccc(C)cc4)ncn3n2)cc1	MC4R ag barr 9.1
Cc1cc(NC(=O)CSc2nc3ccccc3c(=O)n2Cc2ccccc2)no1	MC4R ag barr 8.5
Cc1ccc(NC(=O)Nc2nnc(Cc3ccc([N+](=O)[O-])cc3)s2)cc1	MC4R ag barr 9.3
O=c1c2ccccc2nc(/C=C/c2ccc([N+](=O)[O-])o2)n1CCCO	AI-2 QS mod -84
O=C(Nc1ccc(-c2nc3ccccc3o2)cc1)c1ccc(N2CCOCC2)c([N+](=O)[O-])c1	none
N#CC(=Cc1cccs1)c1nc(-c2ccc(Cl)cc2)cs1	MC4R ag barr 9.2 (no result: NTR1 ag, AI-2 QS mod)
O=C(Nc1cc(C(F)(F)F)ccc1Cl)C1CCN(c2nnc(-n3cccc3)s2)CC1	MC4R ag barr 8.6 (no result: NTR1 ag, AI-2 QS mod)
CC(=O)Nc1cccc(C(=O)OCc2ccc(C(=O)Oc3ccc(Cl)cc3)cc2)c1	MC4R ag barr 13.3
Cc1nn(CC(=O)Nc2cccc(O)c2)c(=O)c2ccccc12	none (no result: NTR1 ag, AI-2 QS mod)
Cc1ccc(C(=O)N/C(=C\c2ccco2)C(=O)NCCCN2CCOCC2)cc1C	none
Cc1ccc(NC(=O)c2ccccc2OCC(=O)c2ccccc2)cc1	MC4R ag barr 8.6
O=C(NCCN1CCN(c2ccccc2)CC1)c1ccc2c(c1)[nH]c(=S)n1c3ccccc3nc21	MC4R ag barr 8.9
CCc1ccc(NC2=NCC(c3ccccc3)S2)cc1 (stereo not given)	AI-2 QS mod -95.2
O=C(Nc1cccc([N+](=O)[O-])c1)c1ccc(CSc2ccccc2)cc1	MC4R ag barr 15
COCCn1c(=NC(=O)c2sc3ccccc3c2Cl)sc2cc(S(N)(=O)=O)ccc21	none
CCOC(=O)c1cc(-c2csc(Nc3ccccc3Cl)n2)on1	none
CCOc1ccc(C(=O)Cc2cc(OC)c(OC)cc2[N+](=O)[O-])cc1	MC4R ag barr 12
O=C(c1ccc(S(=O)(=O)N2CCCCC2)cc1)N1CCN(c2ccccc2)CC1	none
Cc1ccccc1CN1C(=O)c2ccccc2Sc2ccc(C(=O)NCCN3CCOCC3)cc21	none
OC(COc1ccccc1F)CN1CCC(Cc2ccccc2)CC1 (stereo not given)	none
COc1ccc(NC(=O)c2ccc(C)cc2)cc1	none
O=C(Nc1ccccc1N1CCOCC1)c1cccc2c(Br)cccc12	none
O=C(/C=C/NCc1cccnc1)c1ccc(Br)cc1	none
CC(=O)Nc1cc(-c2ccccc2F)cn2c(-c3ccccc3)cnc12	MC4R ag barr 8.3 (no result: NTR1 ag, AI-2 QS mod)
CC(C)COc1cccc(-c2cc(C(=O)N/N=C/c3ccncc3)c3ccccc3n2)c1	MC4R ag barr 9.6
CCN1CCN(CCNC(=O)c2ccc(/C=C3/Sc4ccccc4N(Cc4ccccc4C)C3=O)cc2)CC1	MC4R ag barr 8.9 (no result: NTR1 ag)
COc1ccc(CNC(=O)C2CCN(S(=O)(=O)c3ccc4c(c3)CC(C)N4C(C)=O)CC2)cc1 (stereo not given)	none
CC1CCCN(C(=O)COC(=O)Cc2c(F)cccc2Cl)C1 (stereo not given)	none
CC(=O)N(c1nnc(-c2ccc(C)cc2)s1)C1CCCC1	none
CCc1ccc(C(=O)COC(=O)c2n[nH]c3ccccc23)cc1	AI-2 QS mod -78
O=C(NN=Cc1ccc(O)cc1)C(=O)NN=Cc1ccc(O)cc1	none (no result: NTR1 ag, AI-2 QS mod)
COc1ccc(OC2CCN(C(=O)Nc3ccc(C)cc3)CC2)cc1	none
N/C(=N\OC(=O)c1ccccc1Br)c1ccc([N+](=O)[O-])cc1	MC4R ag barr 8.6
O=C(Nc1ccccc1)C(Cl)C(=O)c1ccccc1 (stereo not given)	AI-2 QS mod -82
COc1ccc(-c2cc3c(=O)n(CC(=O)NCc4ccc(F)cc4)ncn3n2)cc1	none
COc1ccc(/C=C(\NC(=O)c2ccco2)C(=O)NCc2ccco2)cc1	none
N#C/C(=C\C=C\c1ccccc1)c1nc(-c2ccc(Cl)cc2)cs1	none
Cc1noc(C)c1-c1ccc2ncnc(NCC3CCCCN3C)c2c1 (stereo not given)	none (no result: AI-2 QS mod)
COc1cc(NC(=O)c2ccc([N+](=O)[O-])o2)ccc1NC(=O)c1ccco1	none
O=C(CN1CCC(Cc2ccccc2)CC1)NC(=O)NCc1ccccc1	MC4R ag barr 9.6

High-throughput results from PubChem BioAssay.
